Results on six compounds are retold here after paper PMC6811699 (Stem Cells Translational Medicine, 2019).

For series [1] the following is noted: read-out: Reported neurite length IC50; literature values; cited from earlier work.
In series [2] the test system is induced sensory neuron cells (iSNs). In words: Resazurin reduction cell viability assay. Format: cell-based. The settings on record: Homo sapiens, 48 h, read-out: Detected cell viability IC50. In outline:
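iSNs were specified and matured, reseeded into 96‑well plates, and dosed 24 hours later. Compounds were given as four 10‑fold dilutions, 0.01–10 μM final, with 0.1% DMSO final, in quadruplicate wells, for 48 hours. Medium was then replaced with 10 μg/ml resazurin in snMat medium for 2 hours at 37°C, 5% CO₂. Fluorescence was read at 544/590 nm. There were three biological replicates, reported as mean ± SEM, and IC50 came from the dose–response.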
(In general: The colour change of resazurin is a common sign of viable cells or microbes.)

For series [3] the test system is unchanged. Put plainly: High-content imaging, neurite length analysis. Format: cell-based, human. The settings on record: 48 hours, 0.01–10 μM, treated 24 hours after seeding. The gist of the method: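 iSNs from blood-derived neural precursors, specified (DAPT, SU5402, CHIR99021) then matured (BDNF, GDNF, NGF, NT-3, ascorbic acid, forskolin), reseeded to 96-well plates; dosed 24 h later, 10-fold dilutions, 0.01–10 μM, 0.1% DMSO final, quadruplicate wells, 48 h.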

In the next series the test system is patients. As to conditions: cited from earlier work.
A further series has as its system iSNs. In words: Calcium imaging. Format: cell-based, human. The settings on record: iSNs from adult nonmobilized PB, 30 μM α,β-meATP. The gist of the method: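 Mature iSNs were loaded with Fluo‑4‑AM for 1 hour at room temperature, then de‑esterified for 45 minutes. They were washed and kept in Hanks' balanced salt solution with 25 mM HEPES and 5.5 mM glucose. Agonists diluted in this buffer were applied at final 30 μM α,β‑meATP or 1 μM capsaicin to day‑7 iSNs in 96‑well plates. Peak calcium flux was recorded by epifluorescence microscopy with a xenon arc lamp.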

With `CC(C)C[C@H](NC(=O)[C@H](Cc1ccccc1)NC(=O)c1cnccn1)B(O)O` [Bortezomib], the IC50 (commonly the concentration that gives 50% inhibition) in series [1] is over 100000 nM; in series [2], 1000 nM. In series [3], the “effect on neurite length / neurite degeneration” value is “neurite degeneration only at the highest tested concentrations”. Besides, the NP incidence in the series on patients is 20–30%. In addition, the “Neurotoxic dose in patients” value with patients is 30 mg/m^2.
Take `N.N.[Cl][Pt][Cl]` [Cisplatin]: the IC50 in series [1] is over 100000 nM. For the same compound, in series [3], the “effect on neurite length / neurite degeneration” value is reported as “reduced neurite length in the absence of cytotoxicity”. For the same compound, the NP incidence in the series on patients is given as 70–100%.
For `COc1cc([C@@H]2c3cc4c(cc3[C@@H](O[C@@H]3O[C@@H]5CO[C@@H](C)O[C@H]5[C@H](O)[C@H]3O)[C@H]3COC(=O)[C@H]23)OCO4)cc(OC)c1O` [Etoposide], the IC50 in series [1] is 360 nM. Also, the “effect on neurite length / neurite degeneration” value in series [3] was “reduced neurite length in the absence of cytotoxicity”.
With `CC(=O)O[C@H]1C(=O)[C@@]2(C)[C@H]([C@H](OC(=O)c3ccccc3)[C@]3(O)C[C@H](OC(=O)[C@H](O)[C@@H](NC(=O)c4ccccc4)c4ccccc4)C(C)=C1C3(C)C)[C@]1(OC(C)=O)CO[C@@H]1C[C@@H]2O` [Taxol, Paclitaxel], the IC50 in series [1] is 5.6 to 10 nM; in series [2], 7400 nM. The “effect on neurite length / neurite degeneration” value in series [3] was “reduced neurite length in the absence of cytotoxicity”.
On to `CC[C@]1(O)C[C@H]2CN(CCc3c([nH]c4ccccc34)[C@@](C(=O)OC)(c3cc4c(cc3OC)N(C=O)[C@H]3[C@@](O)(C(=O)OC)[C@H](OC(C)=O)[C@]5(CC)C=CCN6CC[C@]43[C@@H]65)C2)C1` [Vincristine], for which the IC50 in series [2] came out at 600 nM. The “effect on neurite length / neurite degeneration” value in series [3] is listed as “reduced neurite length in the absence of cytotoxicity”. In the series with patients, the NP incidence entry is “Up to 20%” and the “Neurotoxic dose in patients” value is 5–15 mg/m^2.
As to `Nc1ncnc2c1ncn2[C@@H]1O[C@H](COP(=O)(O)CP(=O)(O)OP(=O)(O)O)[C@@H](O)[C@H]1O` [α,β‐meATP, α,β‐methylene‐ATP], the “cytosolic calcium response” value in the series with iSNs was “robust elevation of cytosolic calcium”.
